Assay results published in ChEMBL document CHEMBL4680079, “Discovery of a Quinoline-4-carboxamide Derivative with a Novel Mechanism of Action, Multistage Antimalarial Activity, and Potent in Vivo Efficacy” (J Med Chem, 2016).
Calls of active or inactive are those of the source. The calls are words filed in the database; no cut-off is given here.

Key:
[1] = AUC in Sprague-Dawley rat at 5 mg/kg, po administered via gavage by UPLC-MS/MS analysis; assay type: ADME, organism-based; design: dose 5 mg/kg; conditions: in vivo
Summary of the method: (§1)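 Male Sprague Dawley rats (n=3) gavaged with a solution at 5 mg free base/kg (10 mL/kg; 0.5% w/v HPMC, 0.4% v/v Tween 80, 0.5% v/v benzyl alcohol). Blood sampled at 5, 15, 30 min and 1, 2, 4, 6, 8, 24, 30, 48 h, diluted with two volumes water, analysed by UPLC-MS/MS.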

[2] = Half-life in NMRI mouse at 1 mg/kg, iv administered as bolus dose by UPLC-MS/MS analysis; assay type: ADME, organism-based; conditions: in vivo
Plasmodium berghei [3] = assay: Antiplasmodial activity against Plasmodium berghei ANKA infected in NMRI mouse assessed as survival days at 1 mg/kg, po QD for 4 days; assay type: functional; conditions: time 4 day
Plasmodium falciparum [4] = assay: Antiplasmodial activity against drug resistant Plasmodium falciparum TM90C2A by [3H]hypoxanthine incorporation assay; assay type: functional, organism-based
Summary of the method: (§2)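 Strains (K1, W2, 7G8, TM90C2A, D6, V1/S resistant; NF54 sensitive) cultured by the Trager and Jensen method; EC50 determined in vitro from [3H]hypoxanthine incorporation.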

[5] = Protein binding in CD1 mouse plasma measured after 5 hr by UPLC-MS/MS analysis based equilibrium dialysis method; assay type: ADME, cell-free; conditions: CD1, mouse, read-out: PPB (converted)
Summary of the method: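 Equilibrium dialysis of female CD1 mouse plasma spiked at 10 μg/mL (12-14 kDa membrane) against isotonic buffer for 5 h at ~37°C with shaking. Unbound fraction taken as the buffer/plasma peak-area ratio by UPLC-MS/MS. n=6 replicates, run in triplicate.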

Plasmodium falciparum [6] = assay: Antiplasmodial activity against chloroquine-sensitive Plasmodium falciparum 3D7 infected in human red blood cells assessed as growth inhibition by SYBR Green fluorescence assay; assay type: functional, organism-based, RBC; conditions: 3D7, Erythrocyte
Summary of the method: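 P. falciparum 3D7 grown in 5% human red cells in RPMI 1640 (pH 7.3) with 0.5% Albumax II, hypoxanthine and gentamicin at 37°C under 1% O₂/3% CO₂. Growth measured by SYBR green fluorescence (ex 485/em 528 nm), with mefloquine as assay control. EC50 calculated.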

Plasmodium falciparum [7] = assay: Antiplasmodial activity against late stage (IV/V) Plasmodium falciparum NF54 gametocytes transfected with GFP-LUC assessed as growth inhibition incubated for 72 hrs by mitotracker Red-CMXROS dye based fluorescence microscopic analysis; assay type: functional, organism-based; conditions: NF54, 72 h
Summary of the method: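 NF54 pfs16-LUC-GFP stage IV–V gametocytes (10% parasitaemia, 0.1% haematocrit) exposed to compound in 0.4% DMSO, three concentrations per log, for 72 h at 37°C under 5% CO2/5% O2/90% N2. MitoTracker Red CM-H2Xros then added for 16 h and viable gametocytes counted by imaging.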

Plasmodium falciparum [8] = assay: Antiplasmodial activity against drug resistant Plasmodium falciparum D6 by [3H]hypoxanthine incorporation assay; assay type: functional, organism-based; summary of the method: as §2
Plasmodium berghei [9] = assay: Antiplasmodial activity against Plasmodium berghei ANKA infected in NMRI mouse assessed as survival days at 10 mg/kg, po QD for 4 days; assay type: functional; conditions: time 4 day
Plasmodium berghei [10] = assay: Antiplasmodial activity against Plasmodium berghei ANKA infected in NMRI mouse assessed as reduction in parasitemia at 30 mg/kg, po QD for 4 days; assay type: functional; design: scale not given: the % may be the effect or the level left; conditions: time 4 day
Summary of the method: (§3)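 Female NMRI mice (n=3 per group, randomized, not blinded) infected with GFP-transfected P. berghei ANKA. Oral dosing once daily for 4 days in 10% DMSO/40% PEG400/50% water or HPMC suspension vehicle. Parasitaemia measured by flow cytometry on blood collected 96 h after infection. Mice watched for toxicity over 4 h post-dose each day.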

[11] = Cmax in Sprague-Dawley rat at 5 mg/kg, po administered via gavage by UPLC-MS/MS analysis; assay type: ADME, organism-based; design: route oral, dose 5 mg/kg; conditions: in vivo; summary of the method: as §1
[12] = target: Voltage-gated inwardly rectifying potassium channel KCNH2 (Homo sapiens, UniProt Q12809); assay: Inhibition of human ERG by IonWorks patch-clamp electrophysiology method
Summary of the method: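 hERG K⁺ channel inhibition measured by IonWorks patch-clamp electrophysiology. Eight-point concentration-response curves made from 3-fold serial dilutions down from the maximum final assay concentration. Each curve generated on 2 occasions.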

Plasmodium falciparum [13] = assay: Antiplasmodial activity against drug resistant Plasmodium falciparum W2 by [3H]hypoxanthine incorporation assay; assay type: functional, organism-based; summary of the method: as §2
Plasmodium falciparum [14] = assay: Antiplasmodial activity against drug resistant Plasmodium falciparum K1 by [3H]hypoxanthine incorporation assay; assay type: functional, organism-based; summary of the method: as §2
Plasmodium yoelii = assay: Antiplasmodial activity against Plasmodium yoelli liver stage forms; assay type: functional, organism-based
[15] = Intrinsic clearance in human liver microsomes at 0.5 uM in presence of NADPH incubated upto 30 mins by UPLC-MS/MS analysis; assay type: ADME, Microsome; conditions: 0.5 h
Summary of the method: (§4)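 Compound at 0.5 μM incubated with female CD1 mouse, male Sprague-Dawley rat or pooled human liver microsomes (0.5 mg/mL, 50 mM potassium phosphate, pH 7.4). Reaction started with excess NADPH. Samples taken at 0-30 min, quenched in acetonitrile, analysed by UPLC-MS/MS. Verapamil used as control, single time course.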

[16] = Oral bioavailability in Sprague-Dawley rat at 3 mg/kg administered via gavage by UPLC-MS/MS analysis; assay type: ADME, organism-based; conditions: in vivo
Summary of the method: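 Oral gavage solution, 3 mg free base/kg (10 mL/kg; 0.5% w/v HPMC, 0.4% v/v Tween 80, 0.5% v/v benzyl alcohol), given to male Sprague Dawley rats (n=3). Blood taken at 5, 15, 30 min and 1, 2, 4, 6, 8, 24, 30 h, mixed with two volumes water, analysed by UPLC-MS/MS.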

Plasmodium falciparum [17] = assay: Antiplasmodial activity against drug resistant Plasmodium falciparum V1/S by [3H]hypoxanthine incorporation assay; assay type: functional, organism-based; summary of the method: as §2
MRC5 = assay: Antiproliferative activity against human MRC5 cells assessed as reduction in cell viability after 68 hrs by resazurin dye based fluorescence assay; conditions: MRC5, 68 h
Summary of the method: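 MRC-5 fibroblasts plated overnight as monolayers, exposed to compound pre-diluted in MEM for 68 h. Resazurin then added (final 50 μM) for 3 h, fluorescence read at ex 528/em 590 nm. Signal converted to % inhibition against high- and no-inhibition controls. Plates accepted at Z' > 0.5.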

[18] = Tmax in Sprague-Dawley rat at 5 mg/kg, po administered via gavage by UPLC-MS/MS analysis; assay type: ADME, organism-based; conditions: in vivo; summary of the method: as §1
Plasmodium berghei [19] = assay: Antiplasmodial activity against Plasmodium berghei ANKA infected in NMRI mouse assessed as cure rate at 10 mg/kg, po QD for 4 days; assay type: functional, organism-based; conditions: time 4.0 day; summary of the method: as §3
Plasmodium berghei [20] = assay: Antiplasmodial activity against Plasmodium berghei infected in NMRI mouse assessed as reduction in parasitemia at 3 mg/kg, po QD for 4 days; assay type: functional; design: scale not given: the % may be the effect or the level left; conditions: time 4 day; summary of the method: as §3
[21] = Intrinsic clearance in CD1 mouse liver microsomes at 0.5 uM in presence of NADPH incubated upto 30 mins by UPLC-MS/MS analysis; assay type: ADME, Microsome; conditions: 0.5 h; summary of the method: as §4
[22] = Volume of distribution at steady state in NMRI mouse at 1 mg/kg, iv administered as bolus dose by UPLC-MS/MS analysis; assay type: ADME, organism-based; conditions: in vivo
[23] = Cmax in NMRI mouse at 3 mg/kg, po administered as gavage by UPLC-MS/MS analysis; assay type: ADME, organism-based; design: route oral, dose 3 mg/kg; conditions: in vivo
Plasmodium berghei [24] = assay: Antiplasmodial activity against Plasmodium berghei ookinete form assessed as growth inhibition incubated for 22 hrs by GFP-based fluorescence microscopic analysis; assay type: functional, organism-based
Plasmodium berghei [25] = assay: Antiplasmodial activity against Plasmodium berghei ANKA infected in NMRI mouse assessed as survival days at 30 mg/kg, po QD for 4 days; assay type: functional; conditions: time 4 day

Sequence of Voltage-gated inwardly rectifying potassium channel KCNH2 (Q12809 whole entry): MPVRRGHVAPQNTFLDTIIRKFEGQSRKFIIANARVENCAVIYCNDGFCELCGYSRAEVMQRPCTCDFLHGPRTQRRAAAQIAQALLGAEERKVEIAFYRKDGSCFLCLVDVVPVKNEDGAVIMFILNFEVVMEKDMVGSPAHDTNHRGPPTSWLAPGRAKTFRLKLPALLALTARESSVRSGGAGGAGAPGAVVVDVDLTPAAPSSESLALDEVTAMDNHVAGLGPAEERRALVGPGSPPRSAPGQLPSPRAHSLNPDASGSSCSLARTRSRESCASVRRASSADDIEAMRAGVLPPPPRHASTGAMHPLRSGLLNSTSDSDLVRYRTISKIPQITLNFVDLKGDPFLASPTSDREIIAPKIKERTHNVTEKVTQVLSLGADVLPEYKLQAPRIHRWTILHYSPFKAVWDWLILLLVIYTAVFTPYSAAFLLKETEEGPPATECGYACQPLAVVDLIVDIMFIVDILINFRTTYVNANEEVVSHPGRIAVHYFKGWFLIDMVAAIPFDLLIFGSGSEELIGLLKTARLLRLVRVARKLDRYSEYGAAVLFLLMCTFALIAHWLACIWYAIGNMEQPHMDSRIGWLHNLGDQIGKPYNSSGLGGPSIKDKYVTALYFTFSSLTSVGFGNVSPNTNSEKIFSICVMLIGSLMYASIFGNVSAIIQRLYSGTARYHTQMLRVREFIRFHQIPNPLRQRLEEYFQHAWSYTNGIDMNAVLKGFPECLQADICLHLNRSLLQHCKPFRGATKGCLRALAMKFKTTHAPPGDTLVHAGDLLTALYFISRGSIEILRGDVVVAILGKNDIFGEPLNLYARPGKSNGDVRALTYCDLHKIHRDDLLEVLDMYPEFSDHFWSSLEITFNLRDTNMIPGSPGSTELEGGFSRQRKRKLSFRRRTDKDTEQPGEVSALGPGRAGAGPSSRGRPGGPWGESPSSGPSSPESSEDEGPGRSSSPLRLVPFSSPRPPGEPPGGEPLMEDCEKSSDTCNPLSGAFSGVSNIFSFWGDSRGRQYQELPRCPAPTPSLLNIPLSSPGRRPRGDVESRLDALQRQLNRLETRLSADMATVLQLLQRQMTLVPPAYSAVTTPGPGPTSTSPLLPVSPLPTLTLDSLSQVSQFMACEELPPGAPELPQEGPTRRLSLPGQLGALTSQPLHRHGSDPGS

O=C(NCCN1CCCC1)c1cc(-c2ccc(CN3CCOCC3)cc2)nc2ccc(F)cc12 [CABAMIQUINE]
AUC [1]: 3340 ng·h/mL
t1/2 [2]: 16 h
Survival (Plasmodium berghei [3]): 14 days
EC50 (Plasmodium falciparum [4]): 0.4 nM
fraction unbound at 5 h [5]: 0.37
EC50 (Plasmodium falciparum [6]): 1 nM
EC50 (Plasmodium falciparum [7]): 24 nM
EC50 (Plasmodium falciparum [8]): 0.4 nM
Survival (Plasmodium berghei [9]): >30 days
Activity (Plasmodium berghei [10]): 99.9%
Cmax [11]: 180 ng/mL
IC50 [12]: 16000 nM
EC50 (Plasmodium falciparum [13]): 0.4 nM
EC50 (Plasmodium falciparum [14]): 0.4 nM
EC50 (Plasmodium yoelii): 1 nM
CLH [15]: <= 1.1 ml/min/g
bioavailability [16]: 84%
EC50 (Plasmodium falciparum [17]): 0.7 nM
EC50 (MRC5): 24000 nM
Tmax [18]: 4 h
Activity (Plasmodium berghei [19]): Active
Activity (Plasmodium berghei [20]): 99.9%
CLH [21]: < 0.5 mL/min/g
Vdss [22]: 15 L/kg
Cmax [23]: 90 ng/mL
EC50 (Plasmodium berghei [24]): 5 nM
Survival (Plasmodium berghei [25]): >30 days
